Marks after values point to notes of the source that are not given here.
What was measured:
purified hMGL = target: T1, purified hMGL (Homo sapiens, UniProt Q99685); experiment: Inhibition of purified hMGL at fixed inhibitor:hMGL molar ratios; format: biochemical; settings: for hMGL Inhibition (%) 10 min: 50 μM AHMMCE, 1 hr preincubation
T1 sequence (Q99685 1-303): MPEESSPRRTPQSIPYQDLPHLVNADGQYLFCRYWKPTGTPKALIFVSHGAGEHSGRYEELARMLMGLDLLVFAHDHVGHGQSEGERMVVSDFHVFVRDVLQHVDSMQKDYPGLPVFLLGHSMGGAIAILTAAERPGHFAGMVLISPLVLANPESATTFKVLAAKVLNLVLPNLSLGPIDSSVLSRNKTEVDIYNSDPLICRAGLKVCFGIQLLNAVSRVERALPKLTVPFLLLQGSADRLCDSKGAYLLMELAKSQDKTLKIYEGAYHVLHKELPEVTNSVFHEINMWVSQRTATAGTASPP

[1] = target: T2, hMGL (recombinant hexa-histidine-tagged human MGL) (Homo sapiens, UniProt Q99685); experiment: Fluorescence-based AHMMCE hydrolysis assay, E. coli lysate containing hMGL; format: biochemical; settings: for hMGL inhibition potency (in words): E. coli lysate containing hMGL, 3-hr incubation, AHMMCE
T2 sequence (Q99685 1-303): T1 sequence (Q99685 1-303)
Summary of the method: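 Test compound was preincubated 15 min at room temperature with E. coli lysate containing hMGL (175 ng total protein) in 50 mM Tris-HCl pH 7.4 with 8% DMSO. AHMMCE was then added (20 μM final) and fluorescence (360/460 nm) read every 15 min for 3 hr. HMC formed at 2 h was quantified against an HMC standard curve, and IC50 was fitted by nonlinear regression.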

hMGL cysteine residues = target: T3, hMGL cysteine residues (Homo sapiens, UniProt Q99685); experiment: MALDI-TOF MS of tryptic digest of NAM-treated hMGL; settings: for Relative Alkylation of Cys39: percent alkylation of Cys39 relative to Cys208
T3 sequence (Q99685 1-303): T1 sequence (Q99685 1-303)
Summary of the method: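 Purified His-tagged hMGL (3 μM) was incubated 1 hr at room temperature in 10 mM Tris-HCl pH 8.0 with test compound at set molar ratios. It was desalted into 50 mM ammonium bicarbonate with 0.02% CYMAL, pH 8.0, then trypsin-digested overnight, either directly or after DTT (17 mM, 30 min) and iodoacetamide (55 mM, 1 hr, dark). Digests were analysed by MALDI-TOF MS with CHCA matrix.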

recombinant MGL = settings: read-out: IC50, recombinant MGL; time-dependent; ref Alexander and Cravatt, 2006; cited from earlier work
[2] = inhibitor:hMGL molar ratio 3.3:1
[3] = inhibitor:hMGL molar ratio 8.3:1

## CN(C)C(=O)n1nnc(Cc2ccc(-c3ccccc3)cc2)n1 [AM6701, 5-((biphenyl-4-yl)methyl)-N,N-dimethyl-2H-tetrazole-2-carboxamide]
Purified hMGL; inhibitor:hMGL molar ratio 1:1
  hMGL Inhibition (%) 10 min: 72%
Purified hMGL; [2]
  hMGL Inhibition (%) 10 min: 85%
Purified hMGL; [3]
  hMGL Inhibition (%) 10 min: 91%

## CN(C)C(=O)n1nnnc1Cc1ccc(-c2ccccc2)cc1 [AM6702, 5-((biphenyl-4-yl)methyl)-N,N-dimethyl-1H-tetrazole-1-carboxamide]
[1]
  hMGL inhibition potency (in words): nM range

## CCCCC/C=C\C/C=C\C/C=C\C/C=C\CCCCN1C(=O)C=CC1=O [NAM, N-arachidonylmaleimide]
[1]
  hMGL inhibition potency (in words): markedly less potent
[1]; large molar NAM excesses (Figure 1C)
  extent of hMGL inhibition at large molar excesses: completely
Purified hMGL; inhibitor:hMGL molar ratio 1:1
  hMGL Inhibition (%) 10 min: 51%
Purified hMGL; [2]
  hMGL Inhibition (%) 10 min: 80%
Purified hMGL; [3]
  hMGL Inhibition (%) 10 min: 82%
Purified hMGL; inhibitor:hMGL molar ratio 33:1
  hMGL Inhibition (%) 10 min: 84%
Purified hMGL; molar ratio not stated at the place
  hMGL inhibition achieved with partial alkylation of Cys215 and/or Cys249: ~ 80%
hMGL cysteine residues; NAM:hMGL ratio 8.3:1
  Relative Alkylation of Cys208: 0%
  Relative Alkylation of Cys39: 0%
hMGL cysteine residues; NAM:hMGL ratio 33:1
  Relative Alkylation of Cys39: 100% ^(a)
hMGL cysteine residues; NAM:hMGL ratio 33:1, relative to Cys39/Cys208 pair
  Relative Alkylation of Cys208: 0% ^(a)

## LY2183240
Recombinant MGL
  IC50: ~5.3 nM

Reference: publication PMC3972761 (Chemistry & biology, 2008)
